Measured values: ChEMBL document CHEMBL1147050, “Small-molecule agonists for the glucagon-like peptide 1 receptor” (Proc Natl Acad Sci U S A, 2007)
Active and inactive are the calls of the source. The calls are words filed in the database; no cut-off is given here.

What was measured:
Mus musculus [1] = species on record: Mus musculus; assay: Induction of 10 mM glucose-induced insulin release in CD1 GLP1 receptor knockout mouse pancreatic islets at 1000 nM; type: functional
In short: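 Islets came from CD1 GLP-1 receptor knockout mice, isolated by collagenase and cultured overnight, then perifused at 37 °C, 0.30 ml/min, 30 islets per column. After 30 min at 3 mM glucose, glucose was 3 mM from 0–30 min, then 10 mM. Agents were present 10–60 min, with DMSO ≤0.1% and a 10 μM imidazoline control. Three groups of 30 islets, mean ± SEM.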

Pancreas = assay: Induction of 10 mM glucose-induced insulin release in Sprague-Dawley rat pancreas at 10 uM; type: functional, tissue-based
In short: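 Pancreas from male SD rats perfused at 37°C with oxygenated Krebs Ringer containing 0.25% BSA, 4% Dextran T-70 and 2 mM calcium, total flow 1.9 ml/min. Compound (final DMSO 0.25%) given at t = 20–40 min with 10 mM glucose; insulin release followed; two to three experiments, mean ± SD.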

Mus musculus [2] = species on record: Mus musculus; assay: Induction of 10 mM glucose-induced insulin release in CD1 GLP1 receptor knockout mouse pancreatic islets at 100 nM; type: functional
[3] = molecular target: T1, Glucagon-like peptide 1 receptor (Homo sapiens, UniProt P43220); assay: Agonist activity at human GLP1 receptor expressed in BHK cells assessed as cAMP accumulation; type: functional, cell-based
Mus musculus [4] = species on record: Mus musculus; assay: Induction of 10 mM glucose-induced insulin release in CD1 wild type mouse pancreatic islets at 100 nM; type: functional
In short: (§1)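 Adult CD1 wild-type mouse islets were isolated by collagenase digestion, cultured overnight in RPMI 1640 with 10% newborn calf serum, and perifused the next day. Columns held 30 islets, run at 37 °C and 0.30 ml/min in pH 7.4 Hepes buffer with albumin. After 30 min basal perifusion at 3 mM glucose, glucose was 3 mM from 0–60 min, then 10 mM. Agent was present 10–70 min (final DMSO ≤0.1%). Three groups of 30 islets, mean ± SEM.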

Mus musculus [5] = species on record: Mus musculus; assay: Induction of 3 mM glucose-induced insulin release in CD1 wild type mouse pancreatic islets at 1000 nM; type: functional; in short: as §1
Mus musculus [6] = species on record: Mus musculus; assay: Induction of 10 mM glucose-induced insulin release in CD1 wild type mouse pancreatic islets at 1000 nM; type: functional
In short: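 Islets from adult CD1 mice isolated by collagenase and cultured overnight in RPMI 1640 with 10% newborn calf serum. Groups of 30 islets perifused at 37°C, 0.30 ml/min, in Hepes-bicarbonate buffer with albumin. Glucose 3 mM from 0–60 min, then 10 mM; compound added at 10 min and removed at 70 min. Final DMSO ≤0.1%. Three groups per condition.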

[7] = molecular target: T1, Glucagon-like peptide 1 receptor; assay: Increase in [125I]GLP1 binding to human GLP1 receptor expressed in BHK cells; type: cell-based
In short: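 BHK-cell plasma membranes expressing human GLP-1 receptor with 125I-GLP-1(7–36)amide tracer (50,000 cpm/well) in 25 mM Hepes, 0.1% BSA, pH 7.4; final DMSO 4.4%. Incubated 1 h at 37°C, then vacuum filtration and one wash. Nonspecific binding defined with 1 μM GLP-1; triplicates; curves fitted as one-site competition.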

Mus musculus [8] = species on record: Mus musculus; assay: Induction of 3 mM glucose-induced insulin release in CD1 wild type mouse pancreatic islets at 100 nM; type: functional; in short: as §1
[9] = molecular target: T2, Glucagon-like peptide 2 receptor (Homo sapiens) (UniProt O95838); assay: Agonist activity at human GLP2 receptor expressed in BHK cells assessed as cAMP accumulation; type: functional, cell-based
T2 sequence (whole entry): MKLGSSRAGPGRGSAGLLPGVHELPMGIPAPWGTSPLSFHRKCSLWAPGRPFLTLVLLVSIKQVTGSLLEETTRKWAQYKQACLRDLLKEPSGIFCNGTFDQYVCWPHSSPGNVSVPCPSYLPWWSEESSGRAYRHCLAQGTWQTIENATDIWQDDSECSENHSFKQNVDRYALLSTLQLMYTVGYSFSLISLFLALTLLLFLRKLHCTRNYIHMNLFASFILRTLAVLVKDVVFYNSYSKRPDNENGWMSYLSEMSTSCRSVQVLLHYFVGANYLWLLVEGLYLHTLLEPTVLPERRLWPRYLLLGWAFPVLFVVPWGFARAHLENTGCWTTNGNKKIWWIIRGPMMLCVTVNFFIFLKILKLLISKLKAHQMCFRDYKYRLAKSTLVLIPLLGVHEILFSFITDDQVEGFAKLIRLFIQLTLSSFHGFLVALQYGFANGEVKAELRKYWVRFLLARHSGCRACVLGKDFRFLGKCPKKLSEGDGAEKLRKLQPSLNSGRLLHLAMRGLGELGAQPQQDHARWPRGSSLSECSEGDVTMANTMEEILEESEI

[10] = molecular target: T3, Gastric inhibitory polypeptide receptor (Homo sapiens) (UniProt P48546); assay: Agonist activity at human GIP receptor expressed in BHK cells assessed as cAMP accumulation; type: functional, cell-based
T3 sequence (whole entry): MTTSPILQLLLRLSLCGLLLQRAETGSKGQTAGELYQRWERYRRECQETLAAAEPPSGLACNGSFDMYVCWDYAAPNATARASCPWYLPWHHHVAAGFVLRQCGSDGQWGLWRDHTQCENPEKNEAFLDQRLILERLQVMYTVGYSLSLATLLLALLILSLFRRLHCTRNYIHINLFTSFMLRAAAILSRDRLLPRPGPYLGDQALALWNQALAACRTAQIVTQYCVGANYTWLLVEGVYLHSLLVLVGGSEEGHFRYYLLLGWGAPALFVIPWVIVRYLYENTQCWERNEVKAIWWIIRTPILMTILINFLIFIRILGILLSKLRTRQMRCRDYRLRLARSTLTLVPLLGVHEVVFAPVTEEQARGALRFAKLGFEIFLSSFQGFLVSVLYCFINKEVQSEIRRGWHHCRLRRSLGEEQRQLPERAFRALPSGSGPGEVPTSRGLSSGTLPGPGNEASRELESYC

[11] = molecular target: Glucagon receptor (Homo sapiens) (UniProt P47871); assay: Agonist activity at human glucagon receptor expressed in BHK cells assessed as cAMP accumulation; type: functional, cell-based
Chain of Glucagon receptor (Homo sapiens) (P47871 whole entry): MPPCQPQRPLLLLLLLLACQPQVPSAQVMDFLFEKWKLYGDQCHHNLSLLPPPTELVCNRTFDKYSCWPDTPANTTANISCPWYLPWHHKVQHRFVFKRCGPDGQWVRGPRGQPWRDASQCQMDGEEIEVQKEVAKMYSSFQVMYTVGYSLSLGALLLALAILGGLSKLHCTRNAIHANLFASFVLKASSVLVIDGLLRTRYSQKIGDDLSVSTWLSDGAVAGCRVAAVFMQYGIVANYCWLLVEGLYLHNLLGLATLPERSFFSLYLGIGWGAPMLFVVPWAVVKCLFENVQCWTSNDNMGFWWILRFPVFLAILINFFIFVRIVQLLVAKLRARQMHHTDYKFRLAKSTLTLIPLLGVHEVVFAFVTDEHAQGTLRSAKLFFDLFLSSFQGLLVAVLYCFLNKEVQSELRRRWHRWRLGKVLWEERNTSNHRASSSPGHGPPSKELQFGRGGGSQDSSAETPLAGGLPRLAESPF

T1 sequence (P43220 whole entry): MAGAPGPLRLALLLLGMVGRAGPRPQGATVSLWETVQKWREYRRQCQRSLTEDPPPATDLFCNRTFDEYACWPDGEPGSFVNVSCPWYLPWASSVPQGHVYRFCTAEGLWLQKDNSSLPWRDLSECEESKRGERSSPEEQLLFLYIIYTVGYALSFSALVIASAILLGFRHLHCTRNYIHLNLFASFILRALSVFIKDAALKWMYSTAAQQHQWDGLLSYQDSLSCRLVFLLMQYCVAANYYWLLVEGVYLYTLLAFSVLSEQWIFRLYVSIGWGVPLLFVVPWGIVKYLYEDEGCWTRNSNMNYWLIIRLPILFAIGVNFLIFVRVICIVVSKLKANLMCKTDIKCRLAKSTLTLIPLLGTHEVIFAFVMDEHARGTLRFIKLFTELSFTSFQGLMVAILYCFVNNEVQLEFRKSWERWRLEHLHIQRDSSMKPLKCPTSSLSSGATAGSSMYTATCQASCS

SMILES | Activity (Mus musculus [1]) | Activity (Pancreas) | Activity (Mus musculus [2]) | EC50 [3] | Activity (Mus musculus [4]) | Activity (Mus musculus [5]) | Activity (Mus musculus [6]) | Activity [7] | Activity (Mus musculus [8]) | Activity [9] | Activity [10] | Activity [11]
CC(C)(C)Nc1nc2cc(Cl)c(Cl)cc2nc1S(C)(=O)=O | inactive | Active | inactive | 0.101 µM | inactive | inactive | Active | Active | inactive | – | – | –
CC[C@H](C)[C@H](NC(=O)[C@H](Cc1ccccc1)NC(=O)[C@H](CCC(=O)O)NC(=O)[C@H](CCCCN)NC(=O)[C@H](C)NC(=O)[C@H](C)NC(=O)[C@H](CCC(N)=O)NC(=O)CNC(=O)[C@H](CCC(=O)O)NC(=O)[C@H](CC(C)C)NC(=O)[C@H](Cc1ccc(O)cc1)NC(=O)[C@H](CO)NC(=O)[C@H](CO)NC(=O)[C@@H](NC(=O)[C@H](CC(=O)O)NC(=O)[C@H](CO)NC(=O)[C@@H](NC(=O)[C@H](Cc1ccccc1)NC(=O)[C@@H](NC(=O)CNC(=O)[C@H](CCC(=O)O)NC(=O)[C@H](C)NC(=O)[C@@H](N)Cc1c[nH]cn1)[C@@H](C)O)[C@@H](C)O)C(C)C)C(=O)N[C@@H](C)C(=O)N[C@@H](Cc1c[nH]c2ccccc12)C(=O)N[C@@H](CC(C)C)C(=O)N[C@H](C(=O)N[C@@H](CCCCN)C(=O)NCC(=O)N[C@@H](CCCN=C(N)N)C(=O)NCC(=O)O)C(C)C | inactive | – | inactive | – | Active | inactive | – | – | inactive | – | – | –
Cc1cnc(Sc2nc3cc(Cl)c(Cl)cc3nc2C(F)(F)F)s1 | – | – | – | 1.4 µM | – | – | – | Dose-dependent effect | – | inactive | inactive | inactive
